From ChEMBL document CHEMBL4433211, “Discovery of the First-in-Class GSK-3β/HDAC Dual Inhibitor as Disease-Modifying Agent To Combat Alzheimer's Disease” (ACS Med Chem Lett, 2019)
Calls of active or inactive are those of the source. The calls are words filed in the database; no cut-off is given here.

Experiments:
[1] = biological target: Glycogen synthase kinase-3 beta (Homo sapiens, UniProt P49841); assay: Inhibition of human recombinant GSK3beta using GSM as substrate incubated for 30 mins by luminescence based assay
Glycogen synthase kinase-3 beta, sequence (P49841 whole entry): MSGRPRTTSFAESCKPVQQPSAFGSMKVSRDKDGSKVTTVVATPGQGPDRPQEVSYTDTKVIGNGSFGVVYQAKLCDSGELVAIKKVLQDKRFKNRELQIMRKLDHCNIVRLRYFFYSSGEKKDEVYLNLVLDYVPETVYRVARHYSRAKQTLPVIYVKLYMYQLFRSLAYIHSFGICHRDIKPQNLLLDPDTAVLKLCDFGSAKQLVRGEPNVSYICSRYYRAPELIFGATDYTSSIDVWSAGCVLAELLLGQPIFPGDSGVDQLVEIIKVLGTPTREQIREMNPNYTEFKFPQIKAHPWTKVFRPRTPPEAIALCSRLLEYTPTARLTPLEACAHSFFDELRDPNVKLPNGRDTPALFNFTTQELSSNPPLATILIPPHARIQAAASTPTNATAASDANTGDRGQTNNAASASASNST

[2] = biological target: T1, Protein deacetylase HDAC6 (Homo sapiens, UniProt Q9UBN7); assay: Inhibition of human recombinant his tagged HDAC6 expressed in baculovirus infected […] insect cells using batcp as substrate incubated for 1 hr by fluorescence based assay
T1 sequence (Q9UBN7 whole entry): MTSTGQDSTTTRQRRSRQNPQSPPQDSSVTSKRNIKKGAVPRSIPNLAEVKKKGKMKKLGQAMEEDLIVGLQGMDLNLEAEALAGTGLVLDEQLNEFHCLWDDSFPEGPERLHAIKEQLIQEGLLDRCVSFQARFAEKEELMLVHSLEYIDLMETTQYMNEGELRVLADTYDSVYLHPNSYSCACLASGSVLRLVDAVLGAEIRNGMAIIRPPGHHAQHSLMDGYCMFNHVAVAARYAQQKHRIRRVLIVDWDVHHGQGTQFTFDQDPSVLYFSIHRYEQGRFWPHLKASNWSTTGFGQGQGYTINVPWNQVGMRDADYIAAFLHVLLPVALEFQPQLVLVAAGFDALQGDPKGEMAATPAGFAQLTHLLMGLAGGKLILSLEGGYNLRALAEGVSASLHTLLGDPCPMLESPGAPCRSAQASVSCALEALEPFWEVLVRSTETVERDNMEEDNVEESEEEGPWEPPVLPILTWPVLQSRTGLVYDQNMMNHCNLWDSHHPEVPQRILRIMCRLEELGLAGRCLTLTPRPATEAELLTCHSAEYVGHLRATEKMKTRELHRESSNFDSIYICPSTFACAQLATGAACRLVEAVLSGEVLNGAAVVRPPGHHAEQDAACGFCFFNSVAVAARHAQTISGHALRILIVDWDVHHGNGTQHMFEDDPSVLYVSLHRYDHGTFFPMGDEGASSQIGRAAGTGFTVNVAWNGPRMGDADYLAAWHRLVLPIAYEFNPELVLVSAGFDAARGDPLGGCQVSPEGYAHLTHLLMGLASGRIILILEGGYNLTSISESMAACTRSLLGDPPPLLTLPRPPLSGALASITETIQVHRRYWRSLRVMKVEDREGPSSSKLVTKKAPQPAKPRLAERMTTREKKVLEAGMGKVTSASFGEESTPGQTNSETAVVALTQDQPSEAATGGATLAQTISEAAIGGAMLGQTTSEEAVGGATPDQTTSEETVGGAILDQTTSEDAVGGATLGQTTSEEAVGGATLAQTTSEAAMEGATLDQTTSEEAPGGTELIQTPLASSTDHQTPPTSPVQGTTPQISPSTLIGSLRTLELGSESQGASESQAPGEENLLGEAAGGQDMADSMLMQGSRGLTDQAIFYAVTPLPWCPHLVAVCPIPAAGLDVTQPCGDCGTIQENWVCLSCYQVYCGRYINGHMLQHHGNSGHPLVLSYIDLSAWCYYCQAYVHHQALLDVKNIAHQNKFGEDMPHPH

Histone deacetylase 1 = Histone deacetylase 1 (Homo sapiens, UniProt Q13547); assay: Inhibition of human recombinant his tagged HDAC1 expressed in baculovirus infected […] insect cells using tertbutyloxycarbonyl (Boc)-(Ac)-Lys-7-amino-4-methylcoumarin as substrate incubated for 1 hr by fluorescence based assay
Histone deacetylase 1, sequence (Q13547 whole entry): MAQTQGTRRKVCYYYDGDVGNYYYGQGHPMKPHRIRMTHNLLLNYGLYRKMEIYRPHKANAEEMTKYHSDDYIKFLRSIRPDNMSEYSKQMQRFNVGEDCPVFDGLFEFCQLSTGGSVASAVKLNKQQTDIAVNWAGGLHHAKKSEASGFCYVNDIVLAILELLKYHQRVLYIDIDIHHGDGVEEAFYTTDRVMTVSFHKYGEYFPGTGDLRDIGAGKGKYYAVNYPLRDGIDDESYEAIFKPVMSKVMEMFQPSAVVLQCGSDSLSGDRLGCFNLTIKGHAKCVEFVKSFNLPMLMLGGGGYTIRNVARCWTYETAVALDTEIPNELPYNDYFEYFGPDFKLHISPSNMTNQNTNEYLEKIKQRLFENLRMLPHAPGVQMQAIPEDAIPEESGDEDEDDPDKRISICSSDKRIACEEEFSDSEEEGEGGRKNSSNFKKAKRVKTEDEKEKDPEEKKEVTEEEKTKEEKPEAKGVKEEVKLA

SH-SY5Y [3] = assay: Induction of neurogenesis in human SH-SY5Y cells assessed as upregulation of N-myc mRNA at 10 uM incubated for 24 hrs by RT-PCR analysis; assay type: functional, cell-based
Procedure, shortened: (§1)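 SH-SY5Y cells treated 24 h (10 μM, or 1 μM for one parent compound; retinoic acid positive control); GAP43, N-myc and MAP-2 mRNA measured by RT-PCR, expressed as fold of control.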

SH-SY5Y [4] = assay: Induction of neurogenesis in human SH-SY5Y cells assessed as stimulation of neurite outgrowth at 10 uM incubated for 72 hrs by phase contrast microscopic analysis; assay type: functional, cell-based
Procedure, shortened: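 SH-SY5Y cells treated 72 h at 10 μM, retinoic acid (10 μM) as positive control; neurite-bearing cells scored from images taken at 20× magnification.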

SH-SY5Y [5] = assay: Induction of neurogenesis in human SH-SY5Y cells assessed as upregulation of MAP-2 mRNA at 10 uM incubated for 24 hrs by RT-PCR analysis; assay type: functional, cell-based; procedure, shortened: as §1
SH-SY5Y [6] = assay: Induction of neurogenesis in human SH-SY5Y cells assessed as upregulation of GAP43 mRNA at 10 uM incubated for 24 hrs by RT-PCR analysis; assay type: functional, cell-based; procedure, shortened: as §1

Row | SMILES | IC50 [1] [µM] | IC50 [2] [µM] | IC50 (Histone deacetylase 1) [µM] | Activity (SH-SY5Y [3]) | Activity (SH-SY5Y [4]) | Activity (SH-SY5Y [5]) | Activity (SH-SY5Y [6])
1 | O=C(CCCNC(=S)Nc1ccc2c(c1)C(=O)NC2=O)NO | 9.85 | 12.6 | 2.24 |  |  |  | 
2 | CC1=C(/C=C/C(C)=C/C=C/C(C)=C/C(=O)O)C(C)(C)CCC1 |  |  |  | Active | Active | Active | Active
3 | O=C(CCNC(=S)Nc1ccc2c(c1)C(=O)NC2=O)NO | 20 | 18.1 | 3.75 |  |  |  | 
4 | O=C(CCCCNC(=S)Nc1ccc2c(c1)C(=O)NC2=O)NO | 4.11 | 14.7 | 5.02 |  |  |  | 
